Measured values pooled from the literature.
Protocols differ between the studies behind these lines.
MMP2: 72 kDa type IV collagenase (MMP2, Homo sapiens, UniProt P08253)
F10: Coagulation factor X (F10, Homo sapiens, UniProt P00742)
UCHL1: Ubiquitin carboxyl-terminal hydrolase isozyme L1 (UCHL1, Homo sapiens, UniProt P09936)

`Cn1cc(-c2cc(F)cc(N3CCn4c(cc5c4CCCC5)C3=O)c2CO)cc(Nc2ccc(N3CCN(C4COC4)CC3)cn2)c1=O` gave an inhibition of 4% (G protein-coupled receptor kinase 6 (GRK6, Homo sapiens, UniProt P43250); enzyme activity, inhibitor; 0.1 µM).
With `COc1ccc(S(=O)(=O)N(CC(=O)NO)CC(C)C)cc1` the inhibition was 24% (MMP2; enzyme activity, inhibitor; 10 nM).
`Cn1cc(-c2cccc(N3CCc4c(sc5c4CC(C)(C)C5)C3=O)c2CO)cc(Nc2ccncn2)c1=O` gave an inhibition of -5% (G protein-coupled receptor kinase 5 (GRK5, Homo sapiens, UniProt P34947); enzyme activity, inhibitor; 1 µM).
For `c1ccc(C(NCCNC(c2ccccc2)c2ccccc2)c2ccccc2)cc1`, the inhibition was -9% (F10; enzyme activity, inhibitor; 10 µM).
`COc1cc(Nc2ncc(F)c(Nc3ccc4c(n3)NC(=O)C(C)(C)O4)n2)cc(OC)c1OC` gave an inhibition of 100% (Epithelial discoidin domain-containing receptor 1 (DDR1, Homo sapiens, UniProt Q08345); binding, competition with immobilised ligand; 10 µM).
`C#Cc1n[nH]c2c(-c3cn([C@@H](C)c4ccccn4)c(=O)[nH]c3=O)cc(F)cc12` gave an inhibition of 2.6% (Casein kinase I isoform gamma-1 (CSNK1G1, Homo sapiens, UniProt Q9HCP0); enzyme activity, inhibitor; 0.1 µM).
`CCOC(=O)c1ccc(OC(=O)CCCCCNC(=N)N)cc1` gave an inhibition of 5% (UCHL1; enzyme activity, inhibitor; 10 µM).
The inhibition of `CCN(CC)CCCC[C@H](NC(=O)[C@H](CC(C)C)NC(=O)[C@H](C)NC(=O)[C@H](Cc1ccccc1)NC(=O)c1ccc(C(C)(C)C)cc1)C(=O)N[C@@H](CO)C(=O)OC` is reported as -1% (Beta-2 adrenergic receptor (ADRB2, Homo sapiens, UniProt P07550); ligand displacement, radioligand; 10 µM).
`Nc1c(S(=O)(=O)O)cc(Nc2ccc(Nc3nc(Cl)nc(Nc4cccc(S(=O)(=O)O)c4)n3)c(S(=O)(=O)O)c2)c2c1C(=O)c1ccccc1C2=O` has an inhibition of 93% (Histone-lysine N-methyltransferase SETD7 (SETD7, Homo sapiens, UniProt Q8WTS6); cell-free assay; 10 µM).
`N=C(N)c1ccc2cc(OC(=O)c3ccc(N=C(N)N)cc3)ccc2c1` has an inhibition of 0% (UCHL1; enzyme activity, inhibitor; 10 µM).
The inhibition of `CC(C)C[C@H](NC(=O)[C@H](Cc1ccccc1)NC(=O)c1cnccn1)B(O)O` is reported as 48.8% (F10; enzyme activity, inhibitor; 33 µM).
`Cc1ncc(C)n2nc(/C=C/c3nc(N4CCCC4)cc(N4CCOCC4)n3)nc12` has an inhibition of 3% (MMP2; enzyme activity, inhibitor; 10 µM).
`CN(C)C(=O)COC(=O)Cc1ccc(OC(=O)c2ccc(NC(=N)N)cc2)cc1` gave an inhibition of 83% (MMP2; enzyme activity, inhibitor; 10 µM).
`O=C(Nc1cccnn1)N1CCN([C@@H]2CCOc3cc(C(F)(F)F)ccc32)CC1` gave an inhibition of -15% (Prostacyclin receptor (PTGIR, Homo sapiens, UniProt P43119); cell-free assay; 20 µM).
